Calb biofilm kill: clotrimazole potentiators killing C. albicans biofilm, primary screen, 4-compound mixtures. C. albicans biofilm persisters + clotrimazole, fluorescence viability; primary screen in compound mixtures of four per well. inhibition, % at 7.6 µM. hit rate 0.02% among 120,000. AID 1242, 2008;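 active means inhibition above 30.3% in the primary screen of four-compound pools, then above 30% when the compound was retested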;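 further: compounds exposed to preformed 24 h biofilms for 48 h; 0% = untreated biofilm control and 100% = clotrimazole plus chlorhexidine kill blank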
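Assay system: C. albicans biofilms / Medium: RPMI/MOPS medium, pH 7.0 / Schedule: biofilm formation 24 h, compound exposure 48 h, 37 °C / Measured by: Alamar Blue fluorescence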
Arbovirus anti: antivirals against arbovirus infection, primary screen, cell-based, full library, 10K replicate subset; AID 1251, 2008; hit rate 0.37% among 200,000; arbovirus infection cell-based antiviral screen; inhibition, % at 10 µM; in the data active means inhibition above about 30%
NCF1 inh: p47phox/p22phox peptide binding inhibitors, primary screen, biochemical, uHTS, NADPH oxidase regulatory subunit. fluorescence polarization, 2 h. inhibition, % at 24.7 µM. AID 1274, 2008. Neutrophil cytosol factor 1 (Homo sapiens), P14598. hit rate 0.53% among 220,000;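 active means inhibition above about 30%, limit read from the data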;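 further: 0% = p47phox with labelled peptide and 100% = labelled peptide alone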
Target sequence (P14598 whole entry, looked up): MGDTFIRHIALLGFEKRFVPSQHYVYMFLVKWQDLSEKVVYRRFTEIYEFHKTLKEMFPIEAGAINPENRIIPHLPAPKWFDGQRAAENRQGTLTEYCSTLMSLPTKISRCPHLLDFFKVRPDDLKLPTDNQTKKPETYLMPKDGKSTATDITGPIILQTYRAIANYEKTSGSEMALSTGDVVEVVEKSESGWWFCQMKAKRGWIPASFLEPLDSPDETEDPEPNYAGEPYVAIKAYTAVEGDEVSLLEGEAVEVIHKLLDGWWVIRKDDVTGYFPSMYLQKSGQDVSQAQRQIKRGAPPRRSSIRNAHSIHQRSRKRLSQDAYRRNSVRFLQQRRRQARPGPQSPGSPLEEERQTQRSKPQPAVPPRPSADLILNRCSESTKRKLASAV
RAM inhibit: inhibitors of the yeast RAM network, primary screen, dse1pr::URA3 reporter, 5-FOA selection; inhibition, % at 50 µM; hit rate 1.8% among 190,000; S. cerevisiae dse1pr::URA3 reporter, 5-FOA growth OD615, 2 d; analog-sensitive cbk1-as2 kinase mutant strain;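 active means inhibition above a set limit, 3 SD over mean compound inhibition, cut at about 8.4% in these data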;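 further: 0% = DMSO-only wells with no growth and 100% = 10 µM 1-NA-PP1 full growth; inhibition rescues growth on 5-FOA so higher OD means more RAM inhibition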
WT yeast gro inh: growth inhibition of WT strain, primary screen, mitochondrial fusion inhibitor project, WT and mutant strains, chemical genetic; mitochondrial fusion phenotypic screen; AID 1362, 2008; inhibition, % at 10 µM; hit rate 2.1% among 190,000; in the data active means inhibition above about 58%; tested in S. cerevisiae
Hck-Nef inh: inhibitors of Nef-activated human Hck kinase, primary screen, biochemical, Z-Lyte FRET, 384-well, Hck-YEEI. Tyrosine-protein kinase HCK (Homo sapiens), P08631. Recombinant Hck-YEEI plus Nef, Z-Lyte FRET kinase assay. inhibition, % at 20 µM. hit rate 0.68% among 220,000;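 active means Hck-Nef kinase inhibition above about 50%, limit read from the data; inactive means inhibition below that limit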;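 further: 0% = DMSO with Hck plus Nef and 100% = Hck alone without Nef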
* marks the source's active call; other numbers are inactive results. A selection: hits, their analogues and other compounds. The true share with any hit is near 4.6%.

How did COc1ccccc1CNC(=O)CN(Cc1ccc(Cl)cc1)S(C)(=O)=O do in these assays?
Calb biofilm kill: 12; Arbovirus anti: 1; NCF1 inh: 6; RAM inhibit: 0; WT yeast gro inh: 1; Hck-Nef inh: 3

How did O=C(c1c[nH]c(C(=O)C(Cl)(Cl)Cl)c1)c1ccc(F)cc1Cl do in these assays?
Calb biofilm kill: -1; Arbovirus anti: -28; NCF1 inh: -5; RAM inhibit: -2; WT yeast gro inh: -5; Hck-Nef inh: -19

How did O=[N+]([O-])c1ccc(Nc2c3ccccc3nc3ccccc23)cc1 do in these assays?
Calb biofilm kill: 6; Arbovirus anti: -34; NCF1 inh: -18; RAM inhibit: 3; WT yeast gro inh: 77*; Hck-Nef inh: 22

Results for CC1(C)C2CCC1(C)C(OC(=O)CC(=O)O)C2 (stereo not given) ?
Arbovirus anti: -4; NCF1 inh: -13; RAM inhibit: 3; WT yeast gro inh: 64*; Hck-Nef inh: 0

How did CC(C)(C)c1ccc(CN2N=Nc3ccccc3S2(=O)=O)cc1 do in these assays?
Arbovirus anti: -36; NCF1 inh: 34*; RAM inhibit: 4; WT yeast gro inh: -21; Hck-Nef inh: 0

What do the screens show for `C=C(C)CN(CC)C(=O)CSc1nc(O)cc(=O)n1C1CCCC1`?
Calb biofilm kill: 18; Arbovirus anti: 30*; NCF1 inh: -4; RAM inhibit: 4; WT yeast gro inh: -2; Hck-Nef inh: 13

What do the screens show for `CN(Cc1cnn(C)c1)Cc1nc(Cc2ccccc2Cl)no1`?
Calb biofilm kill: 19; Arbovirus anti: 11; NCF1 inh: 43*; RAM inhibit: 1; WT yeast gro inh: 2; Hck-Nef inh: 18

Results for Brc1ccccc1/C=N/Nc1ccc2ccccc2n1 ?
Calb biofilm kill: 20; Arbovirus anti: 39*; NCF1 inh: 7; RAM inhibit: -1; WT yeast gro inh: 69*; Hck-Nef inh: 1

Results for COc1cccc(OC2OC3COC(C)(C)OC3C(O)C2NC(C)=O)c1 (stereo not given) ?
Calb biofilm kill: 4; Arbovirus anti: 14; NCF1 inh: 4; RAM inhibit: 1; WT yeast gro inh: -8; Hck-Nef inh: 16

What do the screens show for `O=C(N/N=C/c1c[nH]c2ccccc12)c1[nH]c2ccc(Br)cc2c1-c1ccccc1`?
Calb biofilm kill: 7; Arbovirus anti: -34; NCF1 inh: -20; RAM inhibit: 4; WT yeast gro inh: 96*; Hck-Nef inh: -18

Results for Cc1ccc(C(C)C)c(Oc2nnnn2-c2ccccc2)c1 ?
Arbovirus anti: -2; NCF1 inh: -2; RAM inhibit: 0; WT yeast gro inh: 66*; Hck-Nef inh: -8

How did O=C(COc1ccc(Cl)cc1Cl)NCCSc1ccc(Cl)cc1 do in these assays?
Arbovirus anti: 9; NCF1 inh: 2; RAM inhibit: 9.0*; WT yeast gro inh: 27; Hck-Nef inh: -1

How did CSc1nc(Cl)c(Cc2ccc(OCC(C)C)cc2)c(N2CCOCC2)n1 do in these assays?
Calb biofilm kill: 25; Arbovirus anti: 22; NCF1 inh: -5; RAM inhibit: 8.6*; WT yeast gro inh: 37; Hck-Nef inh: 0

What do the screens show for `COc1cccc(-c2ccc(C#N)c(OC(=O)c3ccc(Cl)cc3)n2)c1`?
Arbovirus anti: 2; NCF1 inh: -11; RAM inhibit: 0; WT yeast gro inh: -6; Hck-Nef inh: 4

What do the screens show for `CCCOc1ccc(C(=O)CCC(=O)OCC(=O)N2CC(=O)Nc3ccccc32)cc1`?
Arbovirus anti: 2; NCF1 inh: -8; RAM inhibit: 3; WT yeast gro inh: 0; Hck-Nef inh: 2

How did CC(=O)N1CCN(c2ccccc2NC(=O)COc2ccccc2C)CC1 do in these assays?
Calb biofilm kill: 30; Arbovirus anti: 19; NCF1 inh: -14; RAM inhibit: 2; WT yeast gro inh: 2; Hck-Nef inh: 21

Results for c1ccc(CCNc2ccnc3cc4ccccc4cc23)cc1 ?
Calb biofilm kill: 12; Arbovirus anti: -32; NCF1 inh: -15; RAM inhibit: 2; WT yeast gro inh: 63; Hck-Nef inh: 156*

How did CC1CCN(c2nc3ccccc3nc2C(C#N)C(=O)OC2CCCCC2)CC1 (stereo not given) do in these assays?
Arbovirus anti: -6; NCF1 inh: -3; RAM inhibit: 4; Hck-Nef inh: 1

Results for COc1ccc2nc(NC(=O)C(NS(=O)(=O)c3cccs3)C(C)C)sc2c1 (stereo not given) ?
Arbovirus anti: -4; NCF1 inh: -25; RAM inhibit: 8.8*; WT yeast gro inh: 6; Hck-Nef inh: -1

What do the screens show for `CC(C)Cc1cc(CN2CCC(CO)(Cc3cccc(C(F)(F)F)c3)CC2)[nH]n1`?
Calb biofilm kill: 18; Arbovirus anti: -31; NCF1 inh: active; RAM inhibit: -1; WT yeast gro inh: -1; Hck-Nef inh: 20

Results for O=C(NCC1CCCO1)C1CC(=O)N(C2CCCC2)C1 (stereo not given) ?
Arbovirus anti: -5; NCF1 inh: 3; RAM inhibit: 1; WT yeast gro inh: 3; Hck-Nef inh: -1

Results for COCCn1c(=N)c(C(=O)NCCc2ccc(OC)cc2)cc2c(=O)n3cccc(C)c3nc21 ?
Arbovirus anti: -8; RAM inhibit: 0; WT yeast gro inh: 12; Hck-Nef inh: 13

Results for COc1ccccc1N=Cc1c(C)c(C#N)c2[nH]c3ccccc3n2c1=O ?
Calb biofilm kill: 8; Arbovirus anti: -14; NCF1 inh: -22; RAM inhibit: 3; WT yeast gro inh: -24; Hck-Nef inh: 53*

What do the screens show for `CCN1C(=O)/C(=C/c2ccc(C)s2)SC1=Nc1ccc(OC)cc1`?
Arbovirus anti: -9; NCF1 inh: -7; RAM inhibit: 9.1*; WT yeast gro inh: 17; Hck-Nef inh: 0

Results for CNC(=S)Nc1ccc(C23CC4CC(CC(C4)C2)C3)cc1 ?
Calb biofilm kill: 10; Arbovirus anti: -34; NCF1 inh: -8; RAM inhibit: 1; WT yeast gro inh: 68*; Hck-Nef inh: 0

What do the screens show for `CCOc1ccc2c(c1)OC(c1ccc(C)cc1)(C(F)(F)F)NC2=O` (stereo not given)?
Calb biofilm kill: 17; Arbovirus anti: -5; NCF1 inh: -11; RAM inhibit: 2; WT yeast gro inh: 60*; Hck-Nef inh: -11

How did O=C(OCc1ccc2c(c1)OCO2)c1cccc(S(=O)(=O)N2CCCCC2)c1 do in these assays?
Arbovirus anti: 8; NCF1 inh: -26; RAM inhibit: 8.6*; WT yeast gro inh: 22; Hck-Nef inh: -2

What do the screens show for `COc1ccccc1NC(=O)CSc1ccc2nnc(-c3ccc(C)cc3)n2n1`?
Calb biofilm kill: 15; Arbovirus anti: 5; NCF1 inh: 35*; RAM inhibit: 5; WT yeast gro inh: -3; Hck-Nef inh: 17
